According to ChEMBL document CHEMBL5108039, “Piperazine tethered bergenin heterocyclic hybrids: design, synthesis, anticancer activity, and molecular docking studies” (RSC Med Chem, 2022):
Activity calls are given as the source filed them. The calls are words filed in the database; no cut-off is given here.

Columns and labels:
SCC-9 [1] = test: Induction of apoptosis in human SCC-9 cells assessed as late apoptotic cells at 16.2 uM incubated for 24 hrs by Annexin V-FITC/PI staining based flow cytometric analysis (reference value: 1.4 %); type: functional
HCT-15 = test: Cytotoxicity against human HCT-15 cells assessed as cell growth inhibition; type: functional, cell-based
Outline: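 Compounds were dissolved in sterile DMSO as 10 mg ml−1 stocks and tested for in vitro growth inhibition of human cancer cell lines. Doxorubicin was the standard drug and DMSO (0.01%) the vehicle control. IC50 values are reported as means.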

SCC-9 [2] = test: Cell cycle arrest in human SCC-9 cells assessed as accumulation at G0/G1 phase at 32.4 uM incubated for 24 hrs by flow cytometry (reference value: 70.8 %); type: functional
CAL-27 [3] = test: Induction of apoptosis in human CAL-27 cells assessed as downregulation of Nanog gene expression at 32 uM by qRT-PCR analysis; type: functional, cell-based
Outline: (§1)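 CAL27 cells were treated with test compounds at several concentrations. Relative expression of vimentin, E-cad, Nanog, Oct-4, Bax and BcL-2 was measured by qRT-PCR against vehicle-treated control cells.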

CAL-27 [4] = test: Induction of apoptosis in human CAL-27 cells assessed as early apoptotic cells at 32 uM incubated for 24 hrs by Annexin V-FITC/PI staining based flow cytometric analysis (reference value: 0.1 %); type: functional
Outline: (§2)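 CAL27 cells were treated with vehicle, doxorubicin or test compounds at 10–63 μM, and apoptosis was assessed by annexin V–FITC/PI staining with flow cytometry. Cells were scored as live, early apoptotic, late apoptotic or necrotic. The vehicle was DMSO (0.01%).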

CAL-27 [5] = test: Induction of apoptosis in human CAL-27 cells assessed as upregulation of E-cad gene expression at 32 uM by qRT-PCR analysis; type: functional, cell-based
Outline: (§3)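 CAL27 cells were treated with test agents at different concentrations. Relative mRNA levels of vimentin, E-cad, Nanog, Oct-4, Bax and Bcl-2 were then quantified by qRT-PCR as apoptosis, EMT and stemness markers.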

SCC-9 [6] = test: Induction of apoptosis in human SCC-9 cells assessed as downregulation of BcL-2 gene expression at 16 uM by qRT-PCR analysis; type: functional, cell-based
SCC-9 [7] = test: Induction of apoptosis in human SCC-9 cells assessed as downregulation of BcL-2 gene expression at 32 uM by qRT-PCR analysis; type: functional, cell-based
SCC-9 [8] = test: Induction of apoptosis in human SCC-9 cells assessed as downregulation of vimentin gene expression at 16 uM by qRT-PCR analysis; type: functional, cell-based
CAL-27 [9] = test: Induction of apoptosis in human CAL-27 cells assessed as upregulation of Bax gene expression at 16 uM by qRT-PCR analysis; type: functional, cell-based; outline: as §3
SCC-9 [10] = test: Induction of apoptosis in human SCC-9 cells assessed as early apoptotic cells at 32.4 uM incubated for 24 hrs by Annexin V-FITC/PI staining based flow cytometric analysis (reference value: 2.8 %); type: functional
CAL-27 [11] = test: Induction of apoptosis in human CAL-27 cells assessed as downregulation of BcL-2 gene expression at 16 uM by qRT-PCR analysis; type: functional, cell-based; outline: as §1
SCC-9 [12] = test: Cell cycle arrest in human SCC-9 cells assessed as accumulation at G0/G1 phase at 16.2 uM incubated for 24 hrs by flow cytometry (reference value: 70.8 %); type: functional
SCC-9 [13] = test: Induction of apoptosis in human SCC-9 cells assessed as early apoptotic cells at 16.2 uM incubated for 24 hrs by Annexin V-FITC/PI staining based flow cytometric analysis (reference value: 2.8 %); type: functional
CAL-27 [14] = test: Induction of apoptosis in human CAL-27 cells assessed as necrotic cells at 16 uM incubated for 24 hrs by Annexin V-FITC/PI staining based flow cytometric analysis (reference value: 0.0 %); type: functional; outline: as §2
A549 = test: Cytotoxicity against human A549 cells assessed as cell growth inhibition; type: functional, cell-based
Outline: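 Compounds were dissolved in sterile DMSO as 10 mg ml−1 stocks and tested in vitro for cytotoxicity in a cell-line panel, with DMSO (0.01%) as vehicle control and doxorubicin as standard. Mean IC50 values were reported, and the normal lung epithelial cells were tested up to 100 μM.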

SCC-9 [15] = test: Cell cycle arrest in human SCC-9 cells assessed as accumulation at G2/M phase at 16.2 uM incubated for 24 hrs by flow cytometry (reference value: 14.2 %); type: functional
SCC-9 [16] = test: Induction of apoptosis in human SCC-9 cells assessed as upregulation of E-cad gene expression at 16 uM by qRT-PCR analysis; type: functional, cell-based
SCC-9 [17] = test: Induction of apoptosis in human SCC-9 cells assessed as upregulation of Bax gene expression at 32 uM by qRT-PCR analysis; type: functional, cell-based
CAL-27 [18] = test: Induction of apoptosis in human CAL-27 cells assessed as live cells at 32 uM incubated for 24 hrs by Annexin V-FITC/PI staining based flow cytometric analysis (reference value: 99.8 %); type: functional; outline: as §2
CAL-27 [19] = test: Induction of apoptosis in human CAL-27 cells assessed as upregulation of E-cad gene expression at 16 uM by qRT-PCR analysis; type: functional, cell-based; outline: as §3
CAL-27 [20] = test: Induction of apoptosis in human CAL-27 cells assessed as late apoptotic cells at 16 uM incubated for 24 hrs by Annexin V-FITC/PI staining based flow cytometric analysis (reference value: 0.1 %); type: functional; outline: as §2
CAL-27 [21] = test: Cell cycle arrest in human CAL-27 cells assessed as accumulation at G2/M phase at 16 uM incubated for 24 hrs by flow cytometry (reference value: 11.9 %); type: functional
CAL-27 [22] = test: Induction of apoptosis in human CAL-27 cells assessed as downregulation of Oct-4 gene expression at 32 uM by qRT-PCR analysis; type: functional, cell-based; outline: as §1
SCC-9 [23] = test: Cell cycle arrest in human SCC-9 cells assessed as accumulation at S phase at 16.2 uM incubated for 24 hrs by flow cytometry (reference value: 14.4 %); type: functional

COc1ccc(-c2csc(NC(=O)CN3CCN(Cc4c(O)c(OC)c(O)c5c4C(=O)OC4C5O[C@H](CO)[C@@H](O)[C@@H]4O)CC3)n2)cc1 (stereo not given in full)
Activity (SCC-9 [1]): 40.8%
IC50 (HCT-15): 70.5 µM
Activity (SCC-9 [2]): 77.6%
Activity (CAL-27 [3]): Active
Activity (CAL-27 [4]): 2.8%
Activity (CAL-27 [5]): Active
Activity (SCC-9 [6]): Active
Activity (SCC-9 [7]): Active
Activity (SCC-9 [8]): Active
Activity (CAL-27 [9]): Active
Activity (SCC-9 [10]): 5.9%
Activity (CAL-27 [11]): Active
Activity (SCC-9 [12]): 71.4%
Activity (SCC-9 [13]): 6.2%
Activity (CAL-27 [14]): 0.9%
IC50 (A549): > 100 µM
Activity (SCC-9 [15]): 10.6%
Activity (SCC-9 [16]): Active
Activity (SCC-9 [17]): Active
Activity (CAL-27 [18]): 91%
Activity (CAL-27 [19]): Active
Activity (CAL-27 [20]): 2%
Activity (CAL-27 [21]): 12.3%
Activity (CAL-27 [22]): Active
Activity (SCC-9 [23]): 16%
